APJ antagonist – antagonists of human APJ apelin receptor | P35414 | CHO-K1 APJ beta-arrestin complementation, luminescence | inhibition, % at 20 µM | 0.32% of 330,000 active | AID 2521;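 active = inhibition above about 40% at 20 µM, limit read from the data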;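 note: cells challenged with 10 nM apelin-13 agonist together with compound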
EBI2 block – blocks human EBI2 receptor beta-arrestin signaling. 0.81% of 360,000 active. EBI2 beta-arrestin recruitment, luminescence, 7a,25-OHC stimulated. inhibition, % at 5 µM. P32249; in the data active = inhibition above about 38%;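 note: enzyme fragment complementation signal reports receptor beta-arrestin coupling in cells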
APJ ag – agonists of human APJ apelin receptor | P35414 | CHO-K1 APJ PathHunter beta-arrestin, luminescence; 0% DMSO wells, 100% apelin | activation, % at 20 µM | 0.11% of 330,000 active | AID 2520;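 active = activation more than six SD over the plate average, tested at 20 µM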
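Assay system: engineered CHO-K1 APJ arrestin reporter cells; Amount: 1000 CHO-K1 reporter cells seeded per well; Dosing: one dose, 20 µM compound, 1% DMSO; Times: compound stimulation 90 min at 25 °C, detection 60 min; Measured by: luminescent beta-gal fragment complementation, chemiluminescent substrate; Read-out: APJ–arrestin association signal; Controls: DMSO vs Apelin-13 10 nM.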
CCR6 antagonist – CCR6 (human) receptor antagonism; inhibition, % at 20 µM; AID 493098; 0.49% of 340,000 active; CHO-K1 CCR6 PathHunter beta-arrestin, luminescence, CCL20-stimulated; P51684;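 active = compounds whose inhibition of the agonist-driven luminescence signal at 20 µM reaches about 50%, limit read from the data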;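 note: cells stimulated with CCL20 at 14 nM final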
Target sequence (P51684 whole entry, looked up): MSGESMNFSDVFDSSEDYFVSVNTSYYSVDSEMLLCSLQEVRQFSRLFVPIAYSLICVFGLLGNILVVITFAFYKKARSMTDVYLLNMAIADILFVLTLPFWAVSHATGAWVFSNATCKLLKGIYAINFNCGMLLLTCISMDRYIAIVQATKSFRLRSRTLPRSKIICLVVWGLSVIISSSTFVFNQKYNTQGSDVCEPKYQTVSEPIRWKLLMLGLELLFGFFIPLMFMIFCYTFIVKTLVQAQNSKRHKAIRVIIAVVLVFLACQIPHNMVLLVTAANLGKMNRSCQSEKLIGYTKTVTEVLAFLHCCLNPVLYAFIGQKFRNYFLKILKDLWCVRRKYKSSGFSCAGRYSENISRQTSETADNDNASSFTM
CXCR6 inh – CXCR6 (human) receptor inhibition; O00574; CHO-K1 PathHunter CXCR6 beta-arrestin, luminescence; inhibition, % at 20 µM; 0.36% of 360,000 active; AID 602244; in the data active = inhibition above about 34%, passing the limit was not always enough;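 note: antagonist mode with CXCL16 agonist at 10 nM final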
A number is an active result; – = inactive; · = no result given. Most compounds without a hit are left out; they make up all but 1.5% or so of the library.

SMILES	APJ antagonist	EBI2 block	APJ ag	CCR6 antagonist	CXCR6 inh
CN(C)CC(O)c1ccc(C=Cc2ccc(Cl)cc2)cc1 (configuration not stated)	·	–	·	88	–
CN(C)CC(C)(C)CNS(=O)(=O)c1cccc2nsnc12	–	–	–	–	–
O=C(NC(=S)Nc1ccc2oc(-c3cccnc3)nc2c1)c1cccc(Cl)c1	–	–	–	54	–
CC1CCN(c2ccc(C(=O)Nc3ccc4c(c3)OCO4)cc2[N+](=O)[O-])CC1	–	–	–	–	–
CC(NC(=O)CNC(=O)C1CCCCC1)c1ccc(S(N)(=O)=O)cc1 (configuration not stated)	–	–	–	–	–
COCCCN1C(=O)c2ccc(C(=O)Nc3ccccc3OC)cc2C1=O	–	–	–	–	–
CN(C(=O)c1cccs1)C1(C)CCS(=O)(=O)C1 (configuration not stated)	–	–	–	–	–
CC1=C(C(=O)Nc2ccccc2C(=O)NC2CCC(C)CC2)SCCO1 (configuration not stated)	–	–	–	–	–
Oc1ccc(N=Nc2nc(-c3ccccc3)c(-c3ccccc3)[nH]2)cc1	54	–	–	67	53
CCc1ccc(C2C(C#N)=C(N)C(C#N)(C#N)C3=CCC(C(C)(C)C)CC32)cc1 (configuration not stated)	–	–	–	67.6	42.1
Nc1ccc(C(=O)C(=O)c2ccc(N)cc2)cc1	–	–	–	–	–
COc1ccc(S(=O)(=O)Nc2cc3c4c(c2)CC(=O)N4CCC3)cc1OC	·	–	·	·	–
Cn1c(=O)c(Nc2ccc(O)cc2)c2c3c(cccc31)C(=O)c1ccccc1-2	–	–	–	54	–
CN(C)C(=O)CSc1cccc2cccnc12	–	–	–	66	55
CCOc1ccc(N2C(=O)CC(Sc3nnnn3-c3ccccc3)C2=O)cc1 (configuration not stated)	·	–	·	·	52
CCOC(=O)c1csc(Nc2nc3ccc(F)cc3s2)n1	42	–	–	–	–
O=C(NC(=S)Nc1ccc(-c2ccc(CO)o2)cc1)c1cccs1	51.2	–	–	–	–
O=C(/C=C/c1ccccc1)c1cc(Br)ccc(=O)c1O	–	–	–	59	–
CC(C)(C)S(=O)N1Cc2cc(C(=O)N3CCc4ccccc4C3)nc(-c3cccc(-c4cccnc4)c3)c2[C@@H]1CCO (some centres not stated)	·	–	·	·	–
O=C(N/N=C/c1cc(Cl)cc(Cl)c1O)c1ccncc1	–	68	–	–	–
O=C(CSc1ccccn1)NC1CCCc2c1cnn2-c1ccccc1F (configuration not stated)	·	–	·	·	–
Oc1c(Cl)cc(Cl)cc1/C=N/Nc1ncc(Br)cn1	–	76	–	74	62
Cc1ccc(Cc2cnc(N3C(=N)SC(c4ccccc4)C3=O)s2)cc1 (configuration not stated)	–	–	–	61.7	–
CN(C)C(=S)N=c1ssc(=S)n1Cc1ccccc1	·	–	·	50.7	–
CCOC(=O)c1cc[nH]c1C	–	–	–	–	–
SMILES	APJ antagonist	EBI2 block	APJ ag	CCR6 antagonist	CXCR6 inh
CCc1ccc(C(=O)COC(=O)CNC(=O)c2ccc(Br)o2)cc1	–	–	–	–	–
COc1ccnc(CSC(N)=Nc2cccc(C(F)(F)F)c2)c1	·	–	·	53	–
COc1cc(N=Nc2ccc3ccccc3c2)ccc1O	–	–	–	51	–
Cc1ccccc1NC(=O)C(=O)c1cn(C)c2ccccc12	–	–	–	–	–
C=C1C(=O)O[C@H]2C[C@H]1[C@@H](OC(C)=O)C/C(C)=C/CC/C(C)=C\CC[C@]2(C)O	·	52	·	–	–
O=S(=O)(O)c1cccc2c(N=Nc3ccc(O)c4ncccc34)cccc12	·	–	·	·	37
Cc1cc(C)c(C)c(S(=O)(=O)ON2C(=O)c3ccccc3C2=O)c1C	–	–	–	76	–
Cc1ccccc1Oc1cc(-n2ncc(Cl)c(Cl)c2=O)ncn1	·	68.4	·	65.4	46.0
C[C@]12c3[nH]c4ccccc4c3CCN1C(=O)C(CC(=O)NCCCn1ccnc1)C[C@@H]2C(=O)N1CCCCC1 (some centres not stated)	–	–	–	–	–
O=C1CCCN1C(=O)CSc1ccc2ccccc2n1	–	–	–	–	–
Cc1occc1C(=O)Nc1cnn(CCCC(=O)O)c1	–	–	–	–	–
O=C(NC(=S)Nc1ccc(N2CCOCC2)cc1)c1ccc(Cl)cc1	–	–	–	–	–
O=c1[nH]c(-c2ccccn2)nc2sc(-c3ccccc3)cc12	·	86.6	·	–	–
Cc1nn(C)c(C)c1CN(Cc1nc(CCC(C)C)no1)C(C)C	–	–	–	–	–
Cc1ccc(C)c(NC(=S)/C(=C(\[O-])c2ccc(OC(F)F)cc2)[n+]2ccccc2)c1	–	–	–	–	–
COc1ccc2cc(C(C)C(=O)N3CCC(C)CC3)ccc2c1 (configuration not stated)	–	–	–	–	–
COc1ccccc1-c1cc(C(=O)Nc2cc(C)n(Cc3ccc(Cl)cc3)n2)no1	–	52	–	–	–
CC1(C)CC(=O)C2=C(C1)Nc1ccccc1N=C2	58	·	–	·	·
Oc1ccc(/C=N/Nc2cc(N3CCCC3)nc(N3CCCC3)n2)cc1	–	55	–	–	–
CC(C)(C)C1CC=C2C(C#N)=C(N)C(C#N)(C#N)C(c3cccs3)C2C1 (configuration not stated)	–	·	–	·	·
CCCCNc1c(-c2ccc(-c3ccc(OC)cc3)c(OC)c2)nc2ccccn12	–	54.1	–	–	–
O=[N+]([O-])c1cc(CN2CCN(c3ccccc3)CC2)c(O)c2ncccc12	–	–	–	75	56
COc1ccc(N(C(=O)Cn2nnc(-c3ccc(C)o3)n2)C(C(=O)NC2CCCC2)c2ccncc2)cc1 (configuration not stated)	–	–	–	–	–
Cc1ccc(C(=O)CNc2ccc(C)cc2C)cc1	–	–	–	79	–
CCCN(CCC)Cc1c(C(=O)N/N=C/c2c[nH]c3ccccc23)nnn1-c1nonc1N	–	–	–	–	–
CCc1ccc(NC(=S)N(Cc2cccc(Br)c2)CC2CCC(C(=O)O)CC2)cc1 (configuration not stated)	–	–	–	–	–
Cc1cc(Br)ccc1-n1[nH]c(C)c(C=Nc2cccc3nsnc23)c1=O	–	–	–	51.9	–
CCN(c1ccccc1)S(=O)(=O)c1ccc(C(=O)NCC(=O)Nc2ccc(F)c(F)c2F)cc1	–	–	–	–	–
CCOc1cc(/C=N/N=C/c2ccc(O)c(OCC)c2)ccc1O	–	–	–	–	–
